The source of these data is ChEMBL document CHEMBL1772977, “Synthesis and biological evaluation of novel 4-benzylpiperazine ligands for sigma-1 receptor imaging” (Bioorg Med Chem, 2011).

The nature of assay [1]: Displacement of [3H]ditolylguanidine from sigma 2 receptor in rat liver membrane by competitive binding assay. Type of assay: cell membranes. In a few lines:
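Sigma-2 competition binding used rat liver membranes with [3H]ditolylguanidine as radioligand. 10 µM dextrallorphan was present to mask sigma-1 sites. Ki was derived by Cheng–Prusoff from at least three independent experiments, each in triplicate, and is reported as mean ± SD.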

Assay [2] concerns the target Sigma non-opioid intracellular receptor 1 (Rattus norvegicus, UniProt Q9R0C9). The assay can be described thus: Displacement of (+)-[3H]pentazocine from sigma 1 receptor in rat brain membranes by competitive binding assay. Type of assay: cell membranes. In a few lines:
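Sigma-1 competition binding used rat brain membranes as receptor material with (+)-[3H]pentazocine as radioligand. Ki was derived by Cheng–Prusoff from at least three independent experiments, each in triplicate, and is reported as mean ± SD.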

Each structure is given as a SMILES string. pKi: −log10 of the molar value.

Sequence of Sigma non-opioid intracellular receptor 1 (Q9R0C9 whole entry): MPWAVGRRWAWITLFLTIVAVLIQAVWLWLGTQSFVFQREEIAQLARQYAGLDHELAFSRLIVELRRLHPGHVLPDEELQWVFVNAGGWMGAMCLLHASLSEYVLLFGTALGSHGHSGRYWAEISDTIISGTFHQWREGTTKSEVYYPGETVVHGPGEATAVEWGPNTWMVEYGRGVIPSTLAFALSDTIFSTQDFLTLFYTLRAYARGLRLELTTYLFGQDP

With `O=[N+]([O-])c1ccc(CN2CCN(Cc3ccc4c(c3)OCO4)CC2)cc1`, the pKi in assay [1] was 7.39; in assay [2] it was 9.37.
